According to PubChem BioAssay:
Active and inactive are the calls of the source.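 The calls were made as follows, unless noted: active = inhibition at or above 50% relative to wild type and mutant plate controls; inactive = inhibition below 50%.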

Assays:
[1] = inhibitors of TNFa-induced NFkB p65 translocation, primary screen, imaging, HUVEC, MLSMR starter and 10KST1 sets (AID 438;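 active = inhibition above 20% together with a positive visual image hit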;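 also: compound added about 3h40 before a 20 min TNFalpha stimulation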;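 as to inhibition: signal is the nuclear over cytoplasmic p65 intensity ratio per well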); conditions: HUVEC TNFa-induced p65 nuclear translocation; cell count: measured here: nuclei count (cytotoxicity indicator), at 2.08 µM; inhibition: at 2 µM, stronger effect = higher value, 0% TNFa-plus-vehicle, 100% no-TNFa wells
[2] = endothelial E-selectin expression blockers – imaging, HUVEC, immunofluorescence, MLSMR starter and 10KST1 sets, primary screen (AID 487;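 active = visually confirmed hit in the image check and inhibition above 20%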;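 as to inhibition: signal is fraction of cell area covered by stained E-selectin grains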;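 as to nuclei count: 100% = median nuclei count of all wells on the same plate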); conditions: HUVEC TNFalpha-induced E-selectin immunofluorescence imaging, at 2 µM; inhibition: stronger effect = higher value; nuclei count: measured here: cell number, toxicity
[3] = Primary imaging screen for DUSP6 inhibitors that restore phospho-Erk in transfected HeLa cells, chemical complementation (AID 609;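 active = compounds giving at least 50% inhibition in the cell-based MKP-3 phosphatase rescue imaging test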;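 as to inhibition: phospho-Erk level distribution per well compared with pooled transfected vehicle control wells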); conditions: HeLa MKP-3 transfected, phospho-Erk imaging KS statistic, at 10 µM, cells stimulated with TPA for 15 min
[4] = biological target: Dual specificity protein phosphatase 6 (Homo sapiens) (UniProt Q16828); test: as above; conditions: HeLa MKP-3 transfected, phospho-Erk imaging KS statistic; at 10 µM; stronger effect = higher value; cells stimulated with TPA for 15 min
[5] = biological target: Voltage-gated potassium channel subunit beta-2 (Rattus norvegicus) (UniProt P62483); test: inhibitors of rat Kvbeta2 reductase activity – biochemical, NADPH fluorescence, primary screen (AID 622;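 active = fluorescence slope higher than the sample average by over 3 SD, cut at about -0.22 in these data, passing the limit was not always enough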;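 also: slope of raw intensity against log time taken from 70 to 1610 s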); conditions: recombinant KvBeta, 4-cyanobenzaldehyde reduction, at 10 µM, stronger effect = higher value
[6] = biological target: Voltage-gated potassium channel subunit beta-2 (Rattus norvegicus) (UniProt P62483); test: enhancers of rat Kvbeta2 NADPH turnover – biochemical, NADPH fluorescence, primary screen (AID 623;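 active = NADPH fluorescence slope more negative than the mean of all samples by about 3 SD, 99.7% confidence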;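 also: fluorescence intensity change per second fitted from 20 to 320 s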); conditions: Recombinant KvBeta, NADPH fluorescence decrease slope, 10 min; at 10 µM; stronger effect = lower value
[7] = biological target: Alpha-2C adrenergic receptor (Homo sapiens) (UniProt P18825); test: compounds altering alpha2C-coupled GIRK flux – cell-based, HEK293 alpha2C/GIRK1/2, thallium flux, primary screen (AID 624;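 active = fluorescence slope after compound addition differing from the mean of all screened samples at 99.7% confidence, in either direction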;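 also: slope of fluorescence ratio to pre-addition baseline per second over 15 to 24 s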); conditions: thallium flux BTC fluorescence, at 10 µM, actives lie on both sides
[8] = inhibitors of larval lipid processing in zebrafish, primary screen, whole organism, PED6 fluorescence, gall bladder and intestine (AID 686;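 active = a full or partial loss of lipid-probe fluorescence in the fish gall bladder, intestine or both, judged by eye; inactive = no fluorescence loss, or compound toxic to the fish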;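 also: larvae 5 to 7 days old with five fish per well; signal comes from phospholipase A2 cleavage of quenched PED6 carried via bile; overnight exposure to compound and PED6 before scoring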); conditions: Zebrafish larvae PED6 lipid processing, fluorescence scoring; screened at 20 µM (by protocol)
Procedure, shortened: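 System: live zebrafish larvae aged 5-7 days, whole organism; measure: graded gall bladder and intestinal fluorescence inhibition per well; incubation: overnight exposure; reagent: ingested quenched lipid PED6 at 100 nM; signal: By-eye fluorescence microscopy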

[9] = loss of swimming-algae plug formation – whole organism, Chlamydomonas reinhardtii, WT vs cilia-less mutant, absorbance, 96-well, primary screen (AID 463189); conditions: Chlamydomonas reinhardtii gravitaxis, OD600 absorbance, 2 days; at 10 µM; stronger effect = higher value;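 also: 0% = wild type cc124 cells in DMSO and 100% = ciliumless bld1 mutant cells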
[10] = measured here: cell density z-score
[11] = measured here: nuclear c-Myc green intensity z-score
[12] = measured here: nuclear pErk red intensity z-score, stronger effect = higher value

Chain of Dual specificity protein phosphatase 6 (Homo sapiens) (Q16828 whole entry, looked up): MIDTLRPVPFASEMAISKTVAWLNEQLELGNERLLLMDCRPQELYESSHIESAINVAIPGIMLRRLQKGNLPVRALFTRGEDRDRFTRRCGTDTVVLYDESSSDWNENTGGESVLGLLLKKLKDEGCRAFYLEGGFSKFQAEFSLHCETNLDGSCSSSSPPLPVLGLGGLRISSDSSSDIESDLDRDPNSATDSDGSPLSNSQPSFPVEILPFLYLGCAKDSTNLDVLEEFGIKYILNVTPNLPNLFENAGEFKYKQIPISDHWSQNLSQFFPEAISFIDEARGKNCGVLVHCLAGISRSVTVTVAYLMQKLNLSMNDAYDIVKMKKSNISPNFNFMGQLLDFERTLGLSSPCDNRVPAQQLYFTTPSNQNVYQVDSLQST
Chain of Alpha-2C adrenergic receptor (Homo sapiens) (P18825 whole entry, looked up): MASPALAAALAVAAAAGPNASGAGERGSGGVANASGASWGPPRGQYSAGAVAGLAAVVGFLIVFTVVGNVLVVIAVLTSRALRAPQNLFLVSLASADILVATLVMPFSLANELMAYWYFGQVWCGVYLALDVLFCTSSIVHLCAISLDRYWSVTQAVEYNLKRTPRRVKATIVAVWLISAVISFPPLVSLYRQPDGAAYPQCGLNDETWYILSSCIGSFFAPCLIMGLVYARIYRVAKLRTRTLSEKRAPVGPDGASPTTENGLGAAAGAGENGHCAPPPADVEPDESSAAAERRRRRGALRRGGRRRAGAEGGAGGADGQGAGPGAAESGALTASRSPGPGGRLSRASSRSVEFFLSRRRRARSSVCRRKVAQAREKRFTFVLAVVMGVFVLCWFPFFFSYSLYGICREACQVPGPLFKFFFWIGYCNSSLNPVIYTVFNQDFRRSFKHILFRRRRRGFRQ
Chain of Voltage-gated potassium channel subunit beta-2 (Rattus norvegicus) (P62483 whole entry, looked up): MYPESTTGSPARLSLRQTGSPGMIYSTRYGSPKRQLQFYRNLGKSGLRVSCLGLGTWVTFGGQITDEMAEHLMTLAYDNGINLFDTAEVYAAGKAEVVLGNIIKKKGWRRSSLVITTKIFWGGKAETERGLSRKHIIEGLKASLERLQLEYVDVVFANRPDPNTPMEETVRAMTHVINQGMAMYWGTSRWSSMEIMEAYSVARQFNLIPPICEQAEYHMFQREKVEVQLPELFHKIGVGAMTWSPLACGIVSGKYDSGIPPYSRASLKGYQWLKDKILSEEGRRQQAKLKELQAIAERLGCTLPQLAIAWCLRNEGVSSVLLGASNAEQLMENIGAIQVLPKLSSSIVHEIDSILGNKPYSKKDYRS

Row | SMILES | cell count [1] | inhibition [1] | inhibition [2] | nuclei count [2] [%] | z-score [3, 10] | z-score [3, 11] | z-score [3, 12] | inhibition [4] | fluorescence slope [5] | NADPH fluorescence slope [6] | slope [7] | outcome [8] | inhibition [9]
1 | Cc1nn2c(-c3ccc(Cl)cc3)nnc2s1 | 551 | -6.5% (inactive) | -65.8% (inactive) | 86.3 | -0.293 | -0.329 | 0.206 | -6.06% (inactive) | -0.421 (inactive) | -1.1e-05 (inactive) | 0.00662 (inactive) | inactive | 17.4% (inactive)
2 | CC1(C)Cc2c(C#N)c(OCC(=O)c3ccc(Cl)cc3)nc(-c3ccoc3)c2CO1 | 654 | -2.9% (inactive) | 20% (inactive) | 170 | -0.432 | -0.355 | 0.479 | 13.2% (inactive) | -0.487 (inactive) | -4.2e-05 (inactive) | 0.00736 (inactive) | inactive | 40.4% (inactive)
3 | CN1CCN(CCCCC(=O)c2ccccc2)CC1 | 600 | -9.1% (inactive) | 14.9% (inactive) | 183 | 0.5 | -1.07 | -0.798 | -6.06% (inactive) | -0.397 (inactive) | 1.3e-06 (inactive) | 0.00562 (inactive) | inactive | 68.4% (active)
4 | O=C(O)c1ccc(OCCn2ccnc2)cc1 | 490 | -6.5% (inactive) | -141% (inactive) | 185 | -0.78 | -1.02 | 1.25 | 26.5% (inactive) | -0.473 (inactive) | -0.000213 (inactive) | 0.00534 (inactive) | inactive | 0.065% (inactive)
5 | COc1cccc(C2=CC(c3ccccc3)n3ncnc3N2)c1 (stereo not given) | 565 | 3.2% (inactive) | 36.2% (inactive) | 163 | -0.222 | -0.0591 | 0.0878 | -8.76% (inactive) | -0.0434 (active) | -2e-07 (inactive) | 0.00478 (inactive) | inactive | 10.9% (inactive)
6 | Nc1nnc(Cc2ccc(Cl)c(Cl)c2)s1 | 621 | 2.9% (inactive) | 33.3% (inactive) | 174 | 0.377 | 1.31 | -0.983 | -7.86% (inactive) | -0.369 (inactive) | -3.6e-05 (inactive) | 0.00535 (inactive) | inactive | 2.91% (inactive)
7 | COc1ccc(-c2cc(-c3ccccc3)n3ncnc3n2)cc1 | 451 | 3.2% (inactive) | -35.1% (inactive) | 162 | 1.29 | 1.44 | -0.816 | -1.12% (inactive) | -0.00896 (inactive) | -5.1e-07 (inactive) | 0.00473 (inactive) | inactive | -19.8% (inactive)
8 | Cc1nnc2c(NC(C)C)nc3ccccc3n12 | 381 | -8.4% (inactive) | -63% (inactive) | 137 | 0.584 | -0.494 | -1.32 | 22.7% (inactive) | -0.382 (inactive) | -5.9e-05 (inactive) | 0.0077 (inactive) | inactive | 29.1% (inactive)
9 | COc1cccc(-c2nc(N3CCCCC3)c3ccccc3n2)c1O | 528 | 1.2% (inactive) | -31.1% (inactive) | 142 | 1.81 | 0.268 | -0.772 | 1.6e-07% (inactive) | -0.405 (inactive) | -3.2e-05 (inactive) | 0.0042 (inactive) | inactive | 15% (inactive)
10 | CCOC(=O)CNS(=O)(=O)c1cc(-c2nn(C)c(=O)c3ccccc23)ccc1C | 560 | -1.9% (inactive) | 45.7% (inactive) | 144 | 1.99 | -1.09 | -0.809 | 8.76% (inactive) | -0.385 (inactive) | -1.9e-05 (inactive) | 0.00449 (inactive) | inactive | -1.44% (inactive)
11 | CCCc1nnc(NC(=O)c2c(O)c3c([nH]c2=O)CCCC3)s1 | 312 | -15.5% (inactive) | -42.9% (inactive) | 134 | -0.253 | -0.454 | -0.547 | 17.5% (inactive) | -0.423 (inactive) | -3.6e-05 (inactive) | 0.00662 (inactive) | inactive | 14% (inactive)
12 | CCCOc1ccc(-c2nnc(N)s2)cc1 | 608 | -13.2% (inactive) | -31.6% (inactive) | 164 | 0.463 | 0.84 | -0.902 | -4.27% (inactive) | -0.403 (inactive) | -6.2e-05 (inactive) | 0.00732 (inactive) | inactive | -0.862% (inactive)
13 | Cc1cc(=O)oc(C)c1C(=O)N1CCN(Cc2ccc3c(c2)OCO3)CC1 | 387 | -8.4% (inactive) | -58.3% (inactive) | 158 | -0.184 | -0.833 | -0.4 | 9.42% (inactive) | -0.451 (inactive) | -0.000128 (inactive) | 0.00491 (inactive) | inactive | 21.2% (inactive)
14 | CCCOc1ccc(C2NC(=O)NC2=O)cc1 (stereo not given) | 614 | -8% (inactive) | -260% (inactive) | 113 | -0.563 | 1.62 | 0.505 | -0.159% (inactive) | -0.511 (inactive) | -7.1e-05 (inactive) | 0.00583 (inactive) | inactive | -17% (inactive)
15 | CCN(CC)C(=O)CN(C#N)c1nc(NC(C)C)nc(NC(C)C)n1 | 594 | 5.2% (inactive) | -48.7% (inactive) | 173 | 0.0403 | 2.22 | -0.0328 | 5.65% (inactive) | -0.213 (inactive) | 8.9e-06 (inactive) | 0.00592 (inactive) | inactive | 31.8% (inactive)
16 | CC(C)(C)n1nnc(CCc2nnn(C(C)(C)C)n2)n1 | 276 | -17.8% (inactive) | -32.2% (inactive) | 104 | 0.0896 | 1.07 | -0.74 | 10.5% (inactive) | -0.44 (inactive) | -0.000126 (inactive) | 0.00595 (inactive) | inactive | -11.8% (inactive)
17 | CCCCC1CC1C(=O)Nc1ccc(OC)c(OC)c1 (stereo not given) | 421 | -0.9% (inactive) | -42.1% (inactive) | 190 | -1.27 | -0.533 | 0.586 | -8.95% (inactive) | -0.39 (inactive) | -2.3e-05 (inactive) | 0.00756 (inactive) | inactive | 22% (inactive)
18 | Cc1cc(C(F)(F)F)nn1CC(=O)NCC1CCCO1 (stereo not given) | 516 | -3.1% (inactive) | -24% (inactive) | 137 | -0.885 | 0.653 | 1.12 | -3.98% (inactive) | -0.484 (inactive) | -0.000135 (inactive) | 0.00552 (inactive) | inactive | 12.4% (inactive)
19 | OCCNc1nc(-c2ccccc2)c2ccccc2n1 | 419 | -4.7% (inactive) | -153% (inactive) | 133 | -0.162 | 1.09 | -0.852 | -10.1% (inactive) | -0.341 (inactive) | -1.3e-05 (inactive) | 0.00672 (inactive) | inactive | -5.43% (inactive)
20 | Cc1cc(C)nc(NC2=NCC(=O)N2c2ccccc2)n1 | 599 | -3.5% (inactive) | -130% (inactive) | 136 | 1.19 | -0.204 | -1.47 | 3.97% (inactive) | -0.493 (inactive) | -3.7e-05 (inactive) | 0.00515 (inactive) | inactive | -0.727% (inactive)
21 | CCOC(=O)c1[nH]c2ccc(OC)cc2c1C | 547 | -3.8% (inactive) | -0.1% (inactive) | 171 | -0.421 | -0.589 | 0.677 | -12.3% (inactive) | -0.361 (inactive) | -2.9e-05 (inactive) | 0.0043 (inactive) | inactive | 1.77% (inactive)
22 | c1coc(-c2nnc3sc(-c4cccs4)nn23)c1 | 471 | 2.8% (inactive) | -41.9% (inactive) | 132 | -1.75 | 0.838 | 2.17 | -13.3% (inactive) | -0.459 (inactive) | 9.9e-06 (inactive) | 0.00352 (inactive) | active; weak signal in gallbladder and intestine | 3.53% (inactive)
23 | CCC(=O)OC1=C2C(=Nc3c(c(=O)n(C)c(=O)n3C)C2c2ccccc2)c2ccccc21 (stereo not given) | 509 | -2.9% (inactive) | -57.1% (inactive) | 75.2 | -0.341 | 0.242 | 0.679 | 1.9e-07% (inactive) | -0.505 (inactive) | -5.2e-05 (inactive) | 0.00546 (inactive) | inactive | 15.5% (inactive)
24 | COC(=O)c1[nH]c2cc(OC)ccc2c1NC(=O)CCN1CCCC(C)(C)C1 | 350 | -5.3% (inactive) | -2.2% (inactive) | 153 | -0.606 | -0.827 | 0.954 | 7.42% (inactive) | -0.44 (inactive) | -0.00014 (inactive) | 0.00716 (inactive) | inactive | -7.62% (inactive)
25 | CCN=C1SC(C(=O)Nc2ccc(Cl)c(Cl)c2)CC(=O)N1CC (stereo not given) | 388 | -0.4% (inactive) | -56.6% (inactive) | 133 | 1.74 | -1.1 | -1.57 | 7.42% (inactive) | -0.423 (inactive) | -0.000131 (inactive) | 0.00577 (inactive) | inactive | 0.946% (inactive)
